In ChEMBL document CHEMBL1126829, “Synthesis and relative potencies of new constrained CRF antagonists” (1993):
Where a SMILES comes first, the peptide text is derived from it. [ ]: non-standard residue; d: D form. NMeL = CN[C@@H](CC(C)C)C(=O)O; NMeA = CN[C@@H](C)C(=O)O

Assays:
Rattus norvegicus [1] = organism: Rattus norvegicus; assay: Percent intrinsic activity was determined in rat pituitary cells; assay type: functional, Pituitary gland cell
Rattus norvegicus [2] = organism: Rattus norvegicus; assay: Compound was tested in vitro to antagonize CRF-induced release of ACTH by rat pituitary cells in culture; assay type: functional, Pituitary gland cell
Outline: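 Collagenase-dispersed rat anterior pituitary cells were grown in monolayer culture for 3–5 days. Cells were then incubated for 3 h with peptide at several doses against 1 nM CRF stimulation (n = 3). ACTH secreted into the medium was measured by double-antibody RIA. Relative potencies were derived from the dose-response curves.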

Work on `CCCC[C@H](NC(=O)[C@H](CCC(=O)O)NC(=O)[C@H](CC(C)C)NC(=O)[C@@H](NC(=O)[C@H](CCC(=O)O)NC(=O)[C@H](CCCN=C(N)N)NC(=O)[C@H](CC(C)C)NC(=O)[C@](C)(CC(C)C)NC(=O)[C@H](Cc1c[nH]cn1)NC(=O)[C@H](N)Cc1ccccc1)C(C)C)C(=O)N[C@@H](C)C(=O)N[C@@H](CCCN=C(N)N)C(=O)NC(C)(C)C(=O)N[C@@H](CCC(=O)O)C(=O)N[C@@H](CCC(N)=O)C(=O)N[C@@H](CC(C)C)C(=O)NC(C)(C)C(=O)N[C@@H](CCC(N)=O)C(=O)N[C@@H](CCC(N)=O)C(=O)NC(C)(C)C(=O)N[C@@H](Cc1c[nH]cn1)C(=O)N[C@@H](CO)C(=O)N[C@@H](CC(N)=O)C(=O)N[C@@H](CCCN=C(N)N)C(=O)N[C@@H](CCCCN)C(=O)N[C@@H](CC(C)C)C(=O)N[C@@H](CCCC)C(=O)N[C@@H](CCC(=O)O)C(=O)N[C@H](C(=O)N[C@H](C(N)=O)[C@@H](C)CC)[C@@H](C)CC` yielded an IA (Rattus norvegicus [1]) of 23%.
`CCCC[C@H](NC(=O)[C@H](CCC(=O)O)NC(=O)[C@H](CC(C)C)NC(=O)[C@@H](NC(=O)[C@H](CCC(=O)O)NC(=O)[C@H](CCCN=C(N)N)NC(=O)[C@](C)(CC(C)C)NC(=O)[C@H](CC(C)C)NC(=O)[C@H](Cc1c[nH]cn1)NC(=O)[C@H](N)Cc1ccccc1)C(C)C)C(=O)N[C@@H](C)C(=O)N[C@@H](CCCN=C(N)N)C(=O)NC(C)(C)C(=O)N[C@@H](CCC(=O)O)C(=O)N[C@@H](CCC(N)=O)C(=O)N[C@@H](CC(C)C)C(=O)NC(C)(C)C(=O)N[C@@H](CCC(N)=O)C(=O)N[C@@H](CCC(N)=O)C(=O)NC(C)(C)C(=O)N[C@@H](Cc1c[nH]cn1)C(=O)N[C@@H](CO)C(=O)N[C@@H](CC(N)=O)C(=O)N[C@@H](CCCN=C(N)N)C(=O)N[C@@H](CCCCN)C(=O)N[C@@H](CC(C)C)C(=O)N[C@@H](CCCC)C(=O)N[C@@H](CCC(=O)O)C(=O)N[C@H](C(=O)N[C@H](C(N)=O)[C@@H](C)CC)[C@@H](C)CC` was tested, and the IA (Rattus norvegicus [1]) was 8%.
`CSCC[C@H](NC(=O)[C@H](CCC(=O)O)NC(=O)[C@H](CCCN=C(N)N)NC(=O)[C@H](CC(C)C)N(C)C(=O)[C@H](CC(C)C)NC(=O)[C@H](Cc1c[nH]cn1)NC(=O)[C@H](Cc1ccccc1)NC(=O)[C@@H](NC(=O)[C@H](CC(C)C)N(C)C(=O)[C@@H](N)CC(=O)O)[C@@H](C)O)C(=O)N[C@@H](CC(C)C)C(=O)N[C@@H](CCC(=O)O)C(=O)N[C@@H](CCSC)C(=O)N(C)[C@@H](C)C(=O)N[C@@H](CCCCN)C(=O)N[C@@H](C)C(=O)N[C@@H](CCC(=O)O)C(=O)N[C@@H](CCC(N)=O)C(=O)N(C)[C@@H](CC(C)C)C(=O)N[C@@H](C)C(=O)N[C@@H](CCC(=O)O)C(=O)N[C@@H](CCC(N)=O)C(=O)N[C@@H](C)C(=O)N(C)[C@@H](C)C(=O)N[C@@H](CC(C)C)C(=O)N[C@@H](CC(N)=O)C(=O)N[C@@H](CCCN=C(N)N)C(=O)N[C@@H](CC(C)C)C(=O)N(C)[C@@H](CC(C)C)C(=O)N[C@@H](CC(C)C)C(=O)N[C@@H](CCC(=O)O)C(=O)N[C@@H](CCC(=O)O)C(=O)N(C)[C@@H](C)C(N)=O` (H-D[NMeL]TFHL[NMeL]REMLEM[NMeA]KAEQ[NMeL]AEQA[NMeA]LNRL[NMeL]LEE[NMeA]-NH2) gave an IA (Rattus norvegicus [1]) of 0% and a Potency (Rattus norvegicus [2]) of 0.
Molecule H-DLTFHLLREMLEMAKAEQEAEQAALNRLLLEEA-NH2 has an IA (Rattus norvegicus [1]) of 14% and a Potency (Rattus norvegicus [2]) of 0.12.
